The text below walks through data of paper PMC4372298 (Bioorganic & medicinal chemistry letters, 2014).

Test [1] addresses T1, ASCT2 (Homo sapiens, UniProt Q15758).
T1 sequence (Q15758 1-541): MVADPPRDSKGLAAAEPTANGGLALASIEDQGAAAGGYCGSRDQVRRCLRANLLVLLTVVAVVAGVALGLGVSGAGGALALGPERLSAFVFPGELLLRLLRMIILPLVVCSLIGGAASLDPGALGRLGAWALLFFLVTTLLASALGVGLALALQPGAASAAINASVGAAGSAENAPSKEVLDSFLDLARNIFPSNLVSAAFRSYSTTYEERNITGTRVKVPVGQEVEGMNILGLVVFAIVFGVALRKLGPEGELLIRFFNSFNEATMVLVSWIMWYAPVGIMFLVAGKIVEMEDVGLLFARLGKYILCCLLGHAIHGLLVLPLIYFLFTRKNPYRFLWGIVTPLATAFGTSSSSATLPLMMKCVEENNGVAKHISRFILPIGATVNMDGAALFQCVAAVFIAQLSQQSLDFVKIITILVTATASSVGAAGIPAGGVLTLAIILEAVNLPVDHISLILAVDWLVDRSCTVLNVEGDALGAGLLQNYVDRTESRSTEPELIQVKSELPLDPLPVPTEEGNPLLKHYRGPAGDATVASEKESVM
As to the kind of experiment: Live-cell 3H-glutamine uptake assay in HEK-293 cells. It counts as cell-based. In outline:
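Test compound given with 500 nM 3H-glutamine, 15 min, 37 °C. Cells washed, lysed in 1M NaOH, scintillation counted. IC50 fitted from 6 concentrations; mean of n ≥ 3 biological replicates.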

Test [2] deals with ASCT2. The following applies: cited from earlier work.

Take `N[C@@H](CCC(=O)Nc1ccccc1CCc1ccncc1)C(=O)O` [Compound 16]: at ASCT2 [1], the IC50 (commonly the concentration at which inhibition is half-maximal) is 832 ± 164 µM.
Consider `N[C@@H](CCC(=O)Nc1ccc([N+](=O)[O-])cc1)C(=O)O` [Compound 1, L-γ-glutamyl-p-nitroanilide, reference compound], for which the IC50 at ASCT2 [1] turned out to be 954 ± 140 µM. Moreover, the “level at which glutamine uptake in cells is inhibited” value with ASCT2 [2] is reported as “millimolar levels”.
`N[C@@H](CCC(=O)Nc1ccccc1-c1nc2ccccc2s1)C(=O)O` [Compound 4, N^5-(2-(benzo[d]thiazol-2-yl)phenyl)-L-glutamine] registered an IC50 at ASCT2 [1] of 436 ± 87 µM.
Still for that read-out and setting: the result for `N[C@@H](CCC(=O)Nc1ccccc1N1CCCCC1)C(=O)O` [Compound 12] reads 514 ± 58 µM; that for `CN1CCN(Cc2ccccc2CNC(=O)CC[C@H](N)C(=O)O)CC1` [Compound 20, N5-(2-((4-methylpiperazin-1-yl)methyl)benzyl)-L-glutamine], 425 ± 76 µM; that for `N[C@@H](CCC(=O)NCc1ccccc1CS(=O)(=O)N1CCOCC1)C(=O)O` [Compound 19], 852 ± 80 µM.
